Measured values reported in ChEMBL document CHEMBL5321236, “Fluoro-labelled sp2-iminoglycolipids with immunomodulatory properties” (Eur J Med Chem, 2023).
Calls of active or inactive are those of the source. No cut-off for these calls is given here.

How the values were obtained:
A549 = assay: Growth inhibition of human A549 cells measured after 48 hrs by SRB colorimetric assay; assay type: functional
Method in brief: (§1)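 NCI-based protocol with sulforhodamine B read-out. Seeded 2500 (A549, HBL-100, HeLa, SW1573), 5000 (T-47D, WiDr, SW1573/P-gp) or 7000 (BJ-hTERT) cells/well. Exposed 48 h to serial decimal dilutions, 0.001–100 μM, from 40 mM DMSO stock. GI50 by NCI formulas; mean of three or more experiments ± SD.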

HBL-100 = assay: Growth inhibition of human HBL-100 cells measured after 48 hrs by SRB colorimetric assay; assay type: functional; method in brief: as §1
HeLa [1] = assay: Growth inhibition of human HeLa cells measured after 48 hrs by SRB colorimetric assay; assay type: functional; method in brief: as §1
T47D = assay: Growth inhibition of human T47D cells measured after 48 hrs by SRB colorimetric assay; assay type: functional; method in brief: as §1
SW1573 [2] = assay: Growth inhibition of human SW1573 cells measured after 48 hrs in absence of verapamil by SRB colorimetric assay; assay type: functional
Method in brief: as §1, with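 “read-out. Cells grown in RPMI 1640 with 5% FBS and 1 mM glutamine at 37 °C, 5% CO₂.” for “read-out.”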

SW1573 [3] = assay: Growth inhibition of human SW1573 cells measured after 48 hrs in presence of verapamil by SRB colorimetric assay; assay type: functional
Method in brief: as §1, with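 “read-out. Cells grown in RPMI 1640 with 5% FBS and 1 mM glutamine at 37 °C, 5% CO₂.” for “read-out.”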

SW1573 [4] = assay: Growth inhibition of human SW1573 cells overexpressing P-glycoprotein measured after 48 hrs in presence of verapamil by SRB colorimetric assay; assay type: functional
Method in brief: as §1, with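 “read-out. Cells grown in RPMI 1640 with 5% FBS and 1 mM glutamine at 37 °C, 5% CO₂.” for “read-out.”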

[5] = Resistance factor, ratio of GI50 for growth inhibition of human SW1573 cells overexpressing P-glycoprotein measured after 48 hrs in presence of verapamil to GI50 for growth inhibition of human SW1573 cells measured after 48 hrs in presence of verapamil; assay type: functional
Method in brief: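 SW1573 parental and P-gp-overexpressing cells given 48 h exposure to serial dilutions (0.001–100 μM) in medium containing verapamil at a final 10 μM as P-gp transport inhibitor. SRB read-out, GI50 by NCI formulas. Resistance factor taken as GI50 in SW1573/P-gp divided by GI50 in SW1573.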

SW1573 [6] = assay: Inhibition of colony formation in human SW1573 cells assessed as reduction in number of colonies at GI50 concentration measured after 7 days by crystal violet staining based analysis; assay type: functional, cell-based; settings: time 7.0 day
Method in brief: (§2)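 HeLa and SW1573 seeded at 400 cells/well, dosed next day at GI50/3 and GI50 for the given line. Exposed seven days, fixed in methanol, stained with 0.5% w/v crystal violet. Colonies counted by automatic image segmentation.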

SW1573 [7] = assay: Inhibition of colony formation in human SW1573 cells assessed as reduction in colony size at GI50 concentration measured after 7 days by crystal violet staining based analysis; assay type: functional, cell-based; settings: time 7.0 day; method in brief: as §2
SW1573 [8] = assay: Inhibition of colony formation in human SW1573 cells assessed as reduction in colony size at one third of GI50 concentration measured after 7 days by crystal violet staining based analysis; assay type: functional, cell-based; settings: time 7.0 day; method in brief: as §2
HeLa [9] = assay: Induction of apoptosis in human HeLa cells assessed as membrane blebbing at 20 uM measured upto 15 hrs by microscopy based analysis; assay type: functional, cell-based
Method in brief: (§3)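 HeLa and SW1573 seeded at 100,000 cells/dish. After 24 h, medium switched to phenol-red-free RPMI 1640 and 20 μM added. Label-free holotomographic 3D live imaging of a 236 × 236 μm field, 10–20 cells initially, every 3 min for 15 h. Average dry mass density measured per cell at each cycle; morphology scored against untreated cells.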

SW1573 [10] = assay: Induction of morphological changes in human SW1573 cells assessed as increase in average dry mass density at 20 uM measured after 15 hrs by imaging based analysis; assay type: functional, cell-based; method in brief: as §3
SW1573 [11] = assay: Induction of morphological changes in human SW1573 cells assessed as decrease in cell volume at 20 uM measured after 5 hrs by microscopy based analysis; assay type: functional; method in brief: as §3
SW1573 [12] = assay: Induction of morphological changes in human SW1573 cells assessed as formation of apoptotic bodies at 20 uM measured after 5 hrs by microscopy based analysis; assay type: functional, cell-based; method in brief: as §3
HeLa [13] = assay: Induction of morphological changes in human HeLa cells assessed as decrease in cell volume at 20 uM measured after 5 hrs by microscopy based analysis; assay type: functional; method in brief: as §3
HeLa [14] = assay: Induction of morphological changes in human HeLa cells assessed as cell shrinkage at 20 uM measured after 5 hrs by microscopy based analysis; assay type: functional; method in brief: as §3
BV-2 [15] = assay: Cytotoxicity against mouse BV-2 cells at 10 uM measured after 24 hr by crystal violet staining based analysis; assay type: toxicity, cell-based; settings: bv-2, 24 h
Method in brief: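 Bv.2 cells grown to 70% confluence, exposed 24 h in serum-free medium to 0.1, 1.0, 10 and 25 μM. Fixed with 1% glutaraldehyde, stained with 0.1% crystal violet, dye released in 10% acetic acid, absorbance 590 nm. Mean ± SEM, n ≥ 3 independent experiments.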

BV-2 [16] = assay: Antiinflammatory activity in mouse BV-2 cells assessed as restoration of […] expression level at 10 uM incubated for 24 hrs with LPS stimulation by qRT-PCR analysis; assay type: functional, cell-based
Method in brief: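 Bv.2 microglia stimulated with LPS 200 ng/mL with or without compound at 10 μM for 24 h. Arg1 mRNA measured by qRT-PCR, Actinb as housekeeping gene, 2^-ΔΔCT method, fold change relative to basal. n ≥ 4 independent experiments in triplicate.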

[17] = molecular target: Mitogen-activated protein kinase 14 (Mus musculus) (UniProt P47811); assay: Inhibition of LPS-stimulated p38 alpha phosphorylation in mouse BV-2 cells at 10 uM measured after 30 mins by Western blot analysis; assay type: cell-based
Method in brief: (§4)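 Bv.2 cells exposed with or without LPS for 15–90 min. Protein extracts run on SDS-PAGE, blotted to PVDF, probed with anti-phospho-p38α MAPK and anti-total p38α MAPK (1:1000), ECL detection. Quantified by densitometry, mean ± SEM, n = 3.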

[18] = molecular target: Mitogen-activated protein kinase 14 (Mus musculus) (UniProt P47811); assay: Inhibition of LPS-stimulated p38 alpha phosphorylation in mouse BV-2 cells at 10 uM measured after 15 to 90 mins by Western blot analysis; assay type: cell-based; settings: time 15-90 min; method in brief: as §4
HeLa [19] = assay: Induction of morphological changes in human HeLa cells at 20 uM measured after 12 hrs by imaging based analysis
HeLa [20] = assay: Induction of morphological changes in human HeLa cells assessed as increase in cell shrinkage at 20 uM measured after 12 hrs by imaging based analysis
BV-2 [21] = assay: Protection against LPS induced inflammation in mouse BV-2 cells assessed as decrease in IL1-beta mRNA expression at 10 uM incubated for 24 hrs with LPS stimulation by qRT-PCR analysis
BV-2 [22] = assay: Protection against LPS induced inflammation in mouse BV-2 cells assessed as decrease in Tnf-alpha mRNA expression at 10 uM incubated for 24 hrs with LPS stimulation by qRT-PCR analysis

Sequence of Mitogen-activated protein kinase 14 (Mus musculus) (P47811 whole entry): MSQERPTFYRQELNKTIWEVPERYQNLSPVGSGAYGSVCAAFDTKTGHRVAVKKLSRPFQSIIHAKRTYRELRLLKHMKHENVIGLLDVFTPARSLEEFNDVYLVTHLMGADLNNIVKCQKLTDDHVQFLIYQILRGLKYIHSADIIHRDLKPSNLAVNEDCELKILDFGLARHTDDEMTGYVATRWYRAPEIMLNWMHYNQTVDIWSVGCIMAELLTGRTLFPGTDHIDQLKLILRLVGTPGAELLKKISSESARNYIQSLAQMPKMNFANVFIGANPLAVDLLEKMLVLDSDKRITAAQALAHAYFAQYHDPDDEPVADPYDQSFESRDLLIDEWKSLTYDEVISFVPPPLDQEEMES

- GI50 (A549): 4.6 µM
- GI50 (HeLa [1]): 4.5 µM
- GI50 (T47D): 18 µM
- GI50 (SW1573 [2]): 3.3 µM
- GI50 (SW1573 [3]): 15 µM
- GI50 (SW1573 [4]): 11 µM
- inhibition [17]: inactive
- inhibition [18]: inactive
Compound: CCCCCCCCCCCCS(=O)(=O)[C@@H]1[C@H](F)[C@@H](O)[C@H](O)[C@H]2COC(=O)N21
- GI50 (HBL-100): 19 µM
- RatioGI50 [5]: 0.7
- inhibition (SW1573 [6]): Active
- inhibition (SW1573 [7]): Active
- inhibition (SW1573 [8]): Active
- Activity (HeLa [9]): Active
- Activity (SW1573 [10]): Active
- Activity (SW1573 [11]): Active
- Activity (SW1573 [12]): Active
- Activity (HeLa [13]): Active
- Activity (HeLa [14]): Active
- Activity (BV-2 [15]): Non-Toxic
- Activity (BV-2 [16]): Active
- Activity (HeLa [19]): Active
- Activity (HeLa [20]): Active
- Activity (BV-2 [21]): Active
- Activity (BV-2 [22]): Active
